The sample as a whole holds a higher share of hits than the screen did.
HCT116 bCat-KO = primary screen for growth suppressors in beta-catenin knockout HCT116 cells (colon tumor, human); AID 818, 2007; 140,000 tested, 1.5% active; viability, % at 10 µM; HCT116 beta-catenin knockout viability, CellTiter-Glo, 60 h; active compounds read low;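 active = viability at or under a set limit, the compound median less 4 SD, cut at about 6% in these data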
Lung fibro prol = antiproliferative effect on LL 47 fibroblasts – human, LL 47 cells, CellTiter-Glo luminescence, primary screen; LL 47 human lung fibroblast viability, ATP luminescence; active compounds read low; AID 719, 2007; viability, % at 10 µM; 85,000 tested, 1.1% active;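 active = viability at or below 50% in the single dose screen; inactive = viability above 50%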;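 note: compound exposure lasted 72 h before the ATP readout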
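Signal: luminescent ATP detection, CellTiter-Glo; assay system: LL 47 human lung fibroblasts; input: 1,150 cells/well; incubation: overnight cell rest, 72 h compound treatment at 37 °C; measure: % viability versus median cells-only luminescence; medium: IMEM growth medium with 15% fetal bovine serum; dosing: compound addition at 0.1% DMSO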
H69AR inhibit = proliferation blockers of H69AR lung cancer cells, primary screen, cell-based, human, 86K library. H69AR lung tumor viability, ATP luminescence, 72 h; active compounds read low. viability, % at 10 µM. 85,000 tested, 6% active;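 active = viability at or below 40%; inactive = viability above 40%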;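 note: multidrug resistant small cell line overexpressing MRP-1 efflux transporter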
HUVEC prolif 384 = inhibitors of HUVEC proliferation, primary screen, cell-based, 384-well | viability, % at 10 µM (by protocol) | CellTiter-Glo luminescence, 72 h; active compounds read low | 86,000 tested, 1.1% active | AID 648, 2007;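 active = viability at or below 30%; inactive = viability above 30%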
PTEN del growth = growth suppression of PTEN-null HCT116, primary screen, cell-based, CellTiter-Glo; HCT116 PTEN-null viability, 60 h; active compounds read low; viability, % at 10 µM; 140,000 tested, 1.2% active;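 active = viability at or below a set limit, 4 SD under the median of all tested compounds, cut at about 3.7% in these data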;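 note: PTEN knockout HCT116 line with beta catenin targeted HCT116 as companion control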
Of the large screens only hits and unclear results are named; the others gave an inactive call.

O=C(CCCc1nc2ccccc2s1)NC(c1ccccc1)c1ccccc1	none (no result: Lung fibro prol, H69AR inhibit, HUVEC prolif 384)
COc1ccccc1OCC(=O)OC/C(O)=C(\C#N)c1nc2ccccc2[nH]1	HCT116 bCat-KO 5.5, PTEN del growth 2.2 (no result: Lung fibro prol, H69AR inhibit, HUVEC prolif 384)
COc1ccc(C(C(=O)NC2CCCC2)N(C(=O)c2snc(-c3ccc(F)cc3)c2N)c2ccc(F)cc2)cc1 (configuration not stated)	HCT116 bCat-KO 5.5 (no result: Lung fibro prol, H69AR inhibit, HUVEC prolif 384)
CC(C)CC(=O)/C=C/n1c(=S)oc2ccccc21	HCT116 bCat-KO 3.8, PTEN del growth 2.4 (no result: Lung fibro prol, H69AR inhibit, HUVEC prolif 384)
CCC(C)NC(=O)C1CC(c2cccc(OC)c2)=NO1 (configuration not stated)	none
c1ccc(C(CN2CCOCC2)c2ccccc2)cc1	none
CC1=C(C#N)c2nc(N)c(C#N)c(C)c2/C1=C\c1ccc(C)cc1	HCT116 bCat-KO 3.2, Lung fibro prol 3.3, HUVEC prolif 384 4.3, PTEN del growth 1.9
OC(CNCC1CCCO1)Cn1c2ccccc2c2ccccc21 (configuration not stated)	none
CC(C)(C)n1ncc2c(=O)n(CC(=O)NCc3ccccc3)cnc21	H69AR inhibit 23.5
COc1cc(-c2[nH]nc3c2C(c2ccco2)C(C#N)=C(N)O3)cc(OC)c1OC (configuration not stated)	none (no result: Lung fibro prol, H69AR inhibit, HUVEC prolif 384)
Cc1ccccc1Cn1ccc(NC(=O)c2nn(C)cc2[N+](=O)[O-])n1	HCT116 bCat-KO 3.8, PTEN del growth 2.1 (no result: Lung fibro prol, H69AR inhibit, HUVEC prolif 384)
Cc1ccc(Cn2ncc(Cl)c(Cl)c2=O)cc1	HCT116 bCat-KO 2.7, PTEN del growth 1.7 (no result: Lung fibro prol, H69AR inhibit, HUVEC prolif 384)
COc1ccc(S(=O)(=O)N(CCc2ccccc2)CC(=O)O)cc1	none
COC(=O)c1cccc(N(C(=O)c2cnccn2)C(C(=O)NC2CCCCC2)c2cn(C)nc2C)c1 (configuration not stated)	none (no result: Lung fibro prol, H69AR inhibit, HUVEC prolif 384)
O=C(O)CCCN=CC1=C(O)C(C(=O)c2ccccc2)CCC1=O (configuration not stated)	none
O=C(NN=C1C2CC3CC(C2)CC1C3)c1cc(Cl)ccc1O	none (no result: Lung fibro prol, H69AR inhibit, HUVEC prolif 384)
Cc1nn(-c2ccccc2)c(C)c1C(=O)OCC(=O)NC12CC3CC(CC(C3)C1)C2	H69AR inhibit 28.7
Clc1ccccc1-c1ccc(/C=N/n2cnnc2)o1	none
Cc1cc(NC(c2cccnc2)c2ccc3cccnc3c2O)no1 (configuration not stated)	HCT116 bCat-KO 4.3, Lung fibro prol 3.9, H69AR inhibit 31
Cc1ccc(Sc2ncnc3onc(C)c23)cc1	none
COc1ccccc1N1CCN(C(=O)c2ccc(Br)s2)CC1	HUVEC prolif 384 3.9
C=CCNC(=O)c1ccccc1NC(=O)c1ccccc1C	HCT116 bCat-KO 0.8, PTEN del growth 1.0
COc1cc(OC)cc(C(=O)Nc2nc3ccccc3[nH]2)c1	H69AR inhibit 30
CN(C)c1ccc(C(=O)c2ccccc2)cc1	none
COc1ccccc1NC(=O)Cn1nc(-c2ccc(Cl)cc2)c2ccccc2c1=O	H69AR inhibit 35.2
Cc1[nH]n2c(=O)cc(C(C)(C)C)nc2c1-c1ccccc1	H69AR inhibit 36
CCCOC(=O)C1=C(C)OC23OC(N)=C(C#N)C12C(=O)c1ccccc13 (configuration not stated)	none
Cc1ccc(S(=O)(=O)N2CCCN(S(=O)(=O)c3ccc4c(c3)OCCO4)CC2)cc1	H69AR inhibit 32
Cc1cc(C)cc(OCC(=O)N2N=C(c3cccnc3)CC2(O)C(F)(F)F)c1 (configuration not stated)	none (no result: Lung fibro prol, H69AR inhibit, HUVEC prolif 384)
COc1ccc(-c2cc(-c3ccccc3O)[nH]n2)cc1	H69AR inhibit 13
COc1ccc(C(C(=O)NC2CCCCC2)N(C(=O)CCl)c2ccc(Cl)cc2)cc1 (configuration not stated)	HCT116 bCat-KO 1.8, PTEN del growth 1.8 (no result: Lung fibro prol, H69AR inhibit, HUVEC prolif 384)
CCOC(=O)N1CCN(C(=O)c2cccn3c(=O)c4cc(Cl)ccc4nc23)CC1	none (no result: Lung fibro prol, H69AR inhibit, HUVEC prolif 384)
O=C(COc1ccc(/C=N/NC(=O)c2cc3ccccc3o2)cc1Br)Nc1ccccc1	HCT116 bCat-KO 1.8, PTEN del growth 3.5 (no result: Lung fibro prol, H69AR inhibit, HUVEC prolif 384)
Cc1cc(N/N=C/c2ccc(O)c(C)c2O)nc(-c2ccccc2O)n1	HCT116 bCat-KO 1.7, PTEN del growth 1.8 (no result: Lung fibro prol, H69AR inhibit, HUVEC prolif 384)
Clc1ccc(Nc2nc3ccccc3n3nnnc23)cc1	none
COc1ccc(CCC(=O)Nc2nc3ccccc3[nH]2)cc1	none (no result: Lung fibro prol, H69AR inhibit, HUVEC prolif 384)
CCOC(=O)N1CCC(=NNC(=O)COc2ccc(OC)cc2)CC1	none (no result: Lung fibro prol, H69AR inhibit, HUVEC prolif 384)
FC(F)(F)c1cc(-c2ccco2)nc(NCCc2ccccc2)n1	H69AR inhibit 24.0
COC(=O)c1c(NC(=O)Cn2cnc([N+](=O)[O-])n2)sc2c1CCC(C)C2 (configuration not stated)	none (no result: Lung fibro prol, H69AR inhibit, HUVEC prolif 384)
Cc1cc(C)c(S(=O)(=O)n2nc(C)c(Br)c2C)c(C)c1	none (no result: Lung fibro prol, H69AR inhibit, HUVEC prolif 384)
CCC(C)Nc1nc(-c2cccc(OC)c2O)nc2ccccc12 (configuration not stated)	HCT116 bCat-KO 2.5, H69AR inhibit 4.9, PTEN del growth 2.1
COc1ccc(-c2nc3ccc([N+](=O)[O-])cc3[nH]2)cc1	none (no result: Lung fibro prol, H69AR inhibit, HUVEC prolif 384)
CC(=O)c1ccc(OCc2ccc(Oc3c(Cl)cccc3[N+](=O)[O-])cc2)cc1	none (no result: Lung fibro prol, H69AR inhibit, HUVEC prolif 384)
CC(Sc1ccc(Cl)cc1)C(=O)Nc1ccc2c(c1)OCO2 (configuration not stated)	none
CCOC(=O)c1c(C2COc3ccccc3O2)csc1NC(=O)c1ccco1 (configuration not stated)	H69AR inhibit 31
Nc1ccnc(Oc2ccc(F)cc2)c1	none (no result: Lung fibro prol, H69AR inhibit, HUVEC prolif 384)
CCOc1ccc(-n2c(N)c(C(=O)NCc3ccco3)c3nc4ccccc4nc32)cc1	H69AR inhibit 11
COc1ccc(C2C=C(c3ccc(C)c(C)c3)Nc3ncnn32)c(OC)c1OC (configuration not stated)	H69AR inhibit 25
c1ccc(Cc2nnc(-c3ccccc3)o2)cc1	Lung fibro prol 9.6
COc1cc(CNCCN2CCOCC2)ccc1OCc1ccc(Cl)cc1	none (no result: Lung fibro prol, H69AR inhibit, HUVEC prolif 384)
Cc1ccc(NC(=O)CC(C(=O)O)c2ccccc2)cc1 (configuration not stated)	none (no result: Lung fibro prol, H69AR inhibit, HUVEC prolif 384)
COc1cc(C(=O)Nc2ccc(S(=O)(=O)N(C)c3ccccc3)cc2)cc(OC)c1OC	none (no result: Lung fibro prol, H69AR inhibit, HUVEC prolif 384)
CCn1cc(C(=O)Nc2sc(C)c(C)c2C(=O)OC)cn1	none (no result: Lung fibro prol, H69AR inhibit, HUVEC prolif 384)
COc1cccc(C(=O)N/N=C/C(Br)=C/c2ccccc2)c1	HCT116 bCat-KO 2.8, PTEN del growth 1.7 (no result: Lung fibro prol, H69AR inhibit, HUVEC prolif 384)
Cc1ccc(-c2nc3ccccc3[nH]2)cc1NC(=O)c1ccc2c(c1)OCO2	none (no result: Lung fibro prol, H69AR inhibit, HUVEC prolif 384)
COc1ccc(C)cc1S(=O)(=O)Nc1ccccc1	none
CC(C)(C)C1CCC(C(=O)OCC(=O)c2ccc[nH]2)CC1 (configuration not stated)	none (no result: Lung fibro prol, H69AR inhibit, HUVEC prolif 384)
CCCOc1ccc2nc(NC(=O)OC)[nH]c2c1	Lung fibro prol 49, H69AR inhibit 31
